Measurements of several laboratories.
Lines come from different studies, so protocols differ.
Target: Activated CDC42 kinase 1 (TNK2, Homo sapiens, UniProt Q07912)

| SMILES | test | conditions | remaining binding [%] |
| --- | --- | --- | --- |
| C[C@@H]1CCN(c2nccc(-c3cnn4ncccc34)n2)C1 | binding | 1 µM | 100 |
| CNCc1ccccc1-c1csc([C@@H](C)Nc2nc(C)nc3cc(OC)c(OC)cc23)c1 | cell-free assay, competition with immobilised ligand | 1 µM | 100 |
| Cc1c(-c2ccccc2)oc2c(C(=O)OCCN3CCCCC3)cccc2c1=O | cell-free assay, competition with immobilised ligand | 10 µM | 94 |
| F[C@@H]1CCN(c2nccc(-c3cnn4ncccc34)n2)C1 | binding | 1 µM | 79 |
| COc1cnc(Nc2cccc(S(N)(=O)=O)c2)nc1N1CCN(c2ccccc2)C(=O)C1 | binding, competition with immobilised ligand | 1 µM | 100 |
| O=C(NCCCN1CCOCC1)c1ccc(Nc2ncc(Cl)c(-c3ccc(Cl)s3)n2)cc1 | binding, competition with immobilised ligand | 1 µM | 53 |
| O=C(NS(=O)(=O)c1ccc(NCC2CCOCC2)c([N+](=O)[O-])c1)c1ccc(N2CCN(Cc3ccc(C(F)(F)F)cc3-c3ccc(Cl)cc3)CC2)cc1Oc1cnc2[nH]ccc2c1 | cell-free assay, competition with immobilised ligand | 1 µM | 100 |
| Cc1cnc(Nc2ccc(C(=O)N3CCC(N4CCCC4)CC3)cc2)nc1-c1cc2ccccc2s1 | binding, competition with immobilised ligand | 1 µM | 10 |
| FC(F)(F)Oc1cccc(-c2cnc3ccc(-c4ccncc4)nn23)c1 | binding, competition with immobilised ligand | 5 µM | 79 |
| CCC(=O)N[C@H]1CC[C@@H](C(=O)N(C)c2ccc(-c3nc4ccccc4o3)cc2)C1 | cell-free assay, competition with immobilised ligand | 1 µM | 84 |
| COc1cc2ncnc(Nc3ccc(F)c(Cl)c3)c2cc1OCCCN1CCOCC1 | cell-free assay, competition with immobilised ligand | 10 µM | 77 |
| O=C(NCC1CCOCC1)c1n[nH]cc1NC(=O)c1c(F)cccc1F | binding, competition with immobilised ligand | 1 µM | 98 |
| O=C(c1ccc(Nc2ncc(Cl)c(-c3cc4ccccc4s3)n2)cc1)N1CCC(N2CCCC2)CC1 | binding, competition with immobilised ligand | 1 µM | 54 |
| Cc1nc(Nc2ncc(C(=O)Nc3c(C)cccc3Cl)s2)cc(N2CCN(CCO)CC2)n1 | cell-free assay, competition with immobilised ligand | 10 µM | 0 |
| CCS(=O)(=O)c1cc2cc(C[C@](O)(CC(C)(C)c3ccc(F)cc3C(N)=O)C(F)(F)F)[nH]c2cn1 | cell-free assay, competition with immobilised ligand | 1 µM | 100 |
| CNC(=O)[C@@H]1CC[C@@H](n2c(-c3ccc4cnccc4c3)nc3ccc(C(=O)NCc4cccc(C(N)=O)c4)cc32)C1 | binding, competition with immobilised ligand | 1 µM | 100 |

| SMILES | test | conditions | remaining binding [%] |
| --- | --- | --- | --- |
| CS(=O)(=O)CCNCc1ccc(-c2ccc3ncnc(Nc4ccc(OCc5cccc(F)c5)c(Cl)c4)c3c2)o1 | cell-free assay, competition with immobilised ligand | 10 µM | 93 |
| CN(CCCC(F)(F)F)c1nccc(-c2cnn3ncccc23)n1 | binding | 1 µM | 83 |
| CN1CC[C@H](c2c(O)cc(O)c3c(=O)cc(-c4ccccc4Cl)oc23)[C@H](O)C1 | cell-free assay, competition with immobilised ligand | 10 µM | 74 |
| CN(C)c1ncc(F)c(-c2cnn3ncccc23)n1 | binding | 1 µM | 77 |
| CCN(CC)CCNC(=O)c1c(C)[nH]c(/C=C2\C(=O)Nc3ccc(F)cc32)c1C | cell-free assay, competition with immobilised ligand | 0.1 µM | 93 |
| COc1cccc(CNC(=O)c2nc3scc(COCc4ccc(C(=O)O)cc4)c3c(=O)[nH]2)c1 | cell-free assay, competition with immobilised ligand | 1 µM | 89.6 |
| COc1ccnn2ncc(-c3ccnc(N(C)C)n3)c12 | binding | 1 µM | 100 |
| C[C@@H]1CN(c2cc(-c3n[nH]c4ccc(OC5(C)CC5)cc34)ncn2)C[C@H](C)O1 | cell-free assay, competition with immobilised ligand | 0.1 µM | 79 |
| CC1CCCN1c1nccc(-c2cnn3ncccc23)n1 (centres unmarked) | binding | 1 µM | 85 |
| Cn1nc(C(F)(F)F)cc1-c1cnc(N2CCc3cc(S(=O)(=O)Nc4c(F)cc(Cl)cc4F)cc(N4CCCC4=O)c32)nc1 | cell-free assay, competition with immobilised ligand | 1 µM | 100 |
| CCN1CCN(Cc2ccc(C(=O)Nc3ccc(C)c(Oc4ccc5c(c4)CC(=O)N5)c3)cc2C(F)(F)F)CC1 | binding, competition with immobilised ligand | 1 µM | 100 |
| Cc1cc(C)c(-n2ccn3nc(-c4cccnc4)cc23)cc1NC(=O)c1cc(C#N)cc(S(F)(F)(F)(F)F)c1 | cell-free assay, competition with immobilised ligand | 0.1 µM | 83.6 |
| CCN(CC)Cc1cc(Nc2ccnc3cc(Cl)ccc23)ccc1O | cell-free assay, competition with immobilised ligand | 10 µM | 100 |
| N[C@@H]1CCN(c2nccc(-c3cnn4ncccc34)n2)C1 | binding | 1 µM | 100 |
| CNC(=O)c1cc(Oc2ccc(NC(=O)Nc3ccc(Cl)c(C(F)(F)F)c3)cc2)ccn1 | cell-free assay, competition with immobilised ligand | 10 µM | 89 |
| C=CC(=O)N1CCC(C(=O)NCC(=O)N2CCN(c3nc(-c4cnc(N)nc4C(F)F)nc(N4CCOCC4)n3)CC2)CC1 | binding, competition with immobilised ligand | 1 µM | 100 |
